Results reported in ChEMBL document CHEMBL1649236, “The structure of the dizinc subclass B2 metallo-beta-lactamase CphA reveals that the second inhibitory zinc ion binds in the histidine site” (Antimicrob Agents Chemother, 2009).

Tests used:
[1] = system: Aeromonas hydrophila; experiment: Activity of Aeromonas hydrophila metallo-betalactamase CphA N233A mutant expressed in Escherichia coli BL21(DE3) by spectrophotometric analysis in presence of < 0.4 uM zinc ions
How it was run: (§1)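 Steady-state kinetics (kcat, Km, kcat/Km) at 30°C in 15 mM cacodylate pH 6.5, no added Zn2+ (free [Zn2+] < 0.4 µM), enzyme as the mono-zinc form (one Zn per molecule). Substrates imipenem, nitrocefin and CENTA. N233A mutant from E. coli BL21 (DE3) pLysS Star, purified to homogeneity, mass checked by ESI-MS. Standard errors below 10%.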

[2] = system: Aeromonas hydrophila; experiment: Ratio of Kcat to Km for Aeromonas hydrophila metallo-betalactamase CphA N233A mutant expressed in Escherichia coli BL21(DE3) by spectrophotometric analysis in presence of < 0.4 uM zinc ions; how it was run: as §1

Work on `O=C(Cc1cccs1)N[C@@H]1C(=O)N2C(C(=O)O)=C(CSc3ccc([N+](=O)[O-])c(C(=O)O)c3)CS[C@H]12` yielded a Km [1] of 14 µM, a kcat [1] of 0.0035 s⁻¹ and a kcat/Km [2] of 250 M⁻¹ s⁻¹.

With `O=C(Cc1cccs1)N[C@@H]1C(=O)N2C(C(=O)O)=C(/C=C/c3ccc([N+](=O)[O-])cc3[N+](=O)[O-])CS[C@H]12` the Km [1] was 55 µM, the kcat [1] was 0.03 s⁻¹ and the kcat/Km [2] was 520 M⁻¹ s⁻¹.

In the case of `C[C@@H](O)[C@H]1C(=O)N2C(C(=O)O)=C(SCCNC=N)C[C@H]12`, the Km [1] is reported as greater than 1000 µM, the kcat [1] is reported as greater than 700 s⁻¹ and the kcat/Km [2] is reported as 700000 M⁻¹ s⁻¹.
